Compounds with a hit are over-represented: about 4% of the library has one in this group of screens.
TAAR1 agonist = human TAAR1 agonists, primary screen, Fluo-8 calcium fluorescence, CHO RD-HGA16 cells; hit rate 0.99% among 360,000; Trace amine-associated receptor 1 (Homo sapiens), Q96RJ0; activation, % at 3 µM; vehicle wells 0%, saturating PEA agonist 100%;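 active means activation above the mean activation of all test compounds in the run plus 3 SD, cut at about 38% in these data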
Target sequence (Q96RJ0 whole entry, looked up): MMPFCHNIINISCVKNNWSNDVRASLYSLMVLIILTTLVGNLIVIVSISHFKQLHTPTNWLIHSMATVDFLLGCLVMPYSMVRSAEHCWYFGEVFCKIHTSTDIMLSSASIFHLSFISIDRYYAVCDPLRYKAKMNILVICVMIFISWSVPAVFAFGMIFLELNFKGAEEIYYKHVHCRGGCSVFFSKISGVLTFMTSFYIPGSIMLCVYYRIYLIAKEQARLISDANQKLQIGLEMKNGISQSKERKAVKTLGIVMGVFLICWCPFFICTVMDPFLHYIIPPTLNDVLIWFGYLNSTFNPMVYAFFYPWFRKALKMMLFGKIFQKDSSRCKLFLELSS
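Repeats: no replicates (n 1) | Material: CHO-derived RD-HGA16 cells with stable Gα16 and human TAAR1 | Technique: Kinetic Fluo-8 calcium fluorescence | Schedule: 17-24 h seeding, 75 min 37 °C dye, 30 min RT | Evaluation: % activation from peak over basal fluorescence ratio, DMSO-to-PEA scaled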
TAAR1 antag = human TAAR1 antagonists, primary screen, Fluo-8 calcium fluorescence, CHO RD-HGA16 cells; Trace amine-associated receptor 1 (Homo sapiens), Q96RJ0; antagonist; inhibition, % at 3 µM; hit rate 1.5% among 360,000; AID 624466, 2012;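 active means inhibition above a per-plate cutoff, the mean inhibition of test compounds on that plate plus 3 SD, cut at about 49% in these data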
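Test system – hTAAR1-expressing CHO RD-HGA16 cells, Gα16-coupled · Reagent – β-PEA at EC80 concentration, post-compound challenge · Compound dosing – 3 µM, single point · Timing – 140 s kinetic read after compound, 140 s after agonist · Detection – Fluo-8 intracellular calcium dye fluorescence, real-time kinetic reads · Control set – DMSO and EC80 PEA controls · Repeats – n of 1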
CHO parental Ca = ATP-evoked calcium signal inhibitors, parental CHO, primary screen, counter-screen for OX1R antagonist project, cell-based, fluorescence, Fluo-8 calcium dye. parental CHO-K1, ATP-induced calcium, Fluo-8 fluorescence. inhibition, % at 5.6 µM. hit rate 0.63% among 330,000. AID 463079, 2010;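 active means inhibition above that plate's mean sample inhibition plus 3 SD, cut at about 26% in these data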
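Material: Parental CHO cells | Reagent: ATP | Compound dosing: Single nominal dose of 5.6 µM per compound | Detection: Intracellular calcium via Fluo-8 no-wash fluorescent dye | Read-out: % inhibition of ATP-induced calcium mobilization | Benchmarks: Low control ATP plus DMSO, high control DMSO only | Replicates: Singlicate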
OX1R antag-1 = OX1R (HCRTR1) antagonists, primary screen, fluorescence, CHO/OX1R cells, Fluo-8 calcium, orexin A | Orexin/Hypocretin receptor type 1 (Homo sapiens), O43613 | Fluo-8 calcium fluorescence | inhibition, % at 5 µM | hit rate 0.43% among 330,000 | AID 434989, 2010;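 active means inhibition above its plate's threshold, mean inhibition of all tested compounds on the plate plus 3 SD, cut at about 37% in these data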
Target sequence (O43613 whole entry, looked up): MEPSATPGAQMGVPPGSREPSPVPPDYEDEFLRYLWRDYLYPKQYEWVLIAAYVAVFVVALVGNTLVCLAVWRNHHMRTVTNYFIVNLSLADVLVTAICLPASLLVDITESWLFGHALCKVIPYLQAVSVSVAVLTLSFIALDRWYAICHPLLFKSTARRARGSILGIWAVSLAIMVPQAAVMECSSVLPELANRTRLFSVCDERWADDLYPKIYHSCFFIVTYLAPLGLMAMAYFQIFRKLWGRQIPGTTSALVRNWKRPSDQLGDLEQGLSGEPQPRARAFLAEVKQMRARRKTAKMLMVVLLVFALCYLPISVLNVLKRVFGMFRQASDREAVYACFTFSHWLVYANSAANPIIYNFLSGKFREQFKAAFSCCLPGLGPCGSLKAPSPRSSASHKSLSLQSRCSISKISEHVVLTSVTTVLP
OX1R antag-2 = antagonists of human orexin 1 receptor (OX1R). inhibition, % at 6.6 µM. Orexin/Hypocretin receptor type 1 (Homo sapiens), O43613. OX1R-expressing cells, FRET antagonist read-out. AID 485270, 2010. hit rate 1.8% among 330,000; in the data active means inhibition mostly above about 38%, no sharp cut-off; inactive means mostly below about 40%
TAAR1 ag conf = human TAAR1 agonists, retest of hits, confirmation, Fluo-8 calcium fluorescence, CHO RD-HGA16 cells; shares compounds with TAAR1 agonist; scaled: DMSO 0%, maximal phenethylamine 100%; activation, % at 3 µM; hit rate 82% among 2,400;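 active means activation above a cutoff set at the run's mean compound activation plus 3 SD, cut at about 39% in these data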
Ga16 ag counter = nonselective calcium mobilization agonists, CHO-Ga16 cells, counter-screen for hTAAR1 agonist project, cell-based, fluorescence, CHO-Ga16 parental line | shares compounds with TAAR1 agonist | Fluo-8 calcium fluorescence; normalized to maximal ATP response, DMSO zero | activation, % at 3 µM | hit rate 50% among 2,400 | AID 651787, 2012;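 active means activation above the run cutoff, the mean activation over all tested wells plus 3 SD, cut at about 12% in these data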
TAAR1 desensitize = TAAR1 desensitization by agonist hits, confirmation, counter-screen for TAAR1 agonist project, cell-based, fluorescence, tachyphylaxis | shares compounds with TAAR1 agonist | CHO RD-HGA16 hTAAR1, Fluo-8 calcium, beta-PEA response inhibition | inhibition, % at 3 µM | hit rate 46% among 2,400 | AID 651951, 2012;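 active means inhibition above the run cutoff, the mean inhibition of all test compounds plus 3 SD, cut at about 49% in these data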;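 further: beta-PEA stimulus applied at its EC80; loss of beta-PEA calcium signal after compound pretreatment read as receptor desensitization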
Ga16 nonsel ant = inhibition of ATP-evoked calcium response in CHO-Ga16 cells, counter-screen for TAAR1 agonist project, cell-based, fluorescence. shares compounds with TAAR1 agonist. CHO-Ga16 ATP-induced calcium, Fluo-8 fluorescence. inhibition, % at 3 µM. hit rate 39% among 2,400. AID 651952, 2012;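 active means inhibition above the plate's mean compound inhibition plus 3 SD, computed per plate, cut at about 22% in these data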
Large screens that a line does not name were inactive (follow-up assays come after a bar, where shown).

Cc1ccc(Nc2cc(C)nn2-c2nc(C)cc(C)n2)cc1	none
Cc1ccc2nc3c(cc(C(=O)NCc4ccco4)c(=N)n3Cc3ccco3)c(=O)n2c1	none
CC1(C)CC(=O)C(C(=O)/C=C/NCCc2ccccc2)C(=O)C1	TAAR1 agonist 87, TAAR1 antag 92 | TAAR1 ag conf 109 | Ga16 ag counter inactive | TAAR1 desensitize 93 | Ga16 nonsel ant inactive
COc1ccc(C(=O)NCC(=O)OCC(=O)c2c[nH]c3ccccc23)cc1	none (no result: CHO parental Ca, OX1R antag-1, OX1R antag-2)
CC(=O)c1ccc(NC(=S)NC(NC(=O)c2ccco2)C(Cl)(Cl)Cl)cc1 (stereo not given)	TAAR1 agonist 96 | TAAR1 ag conf 106 | Ga16 ag counter 29 | TAAR1 desensitize 80 | Ga16 nonsel ant inactive
COc1cccc(N2CN(CCc3ccccc3)CNC2=S)c1	TAAR1 agonist 96, TAAR1 antag 81 | TAAR1 ag conf 93 | Ga16 ag counter inactive | TAAR1 desensitize 80 | Ga16 nonsel ant inactive
O=C(NC(NC(=S)Nc1ccc(Cl)cc1)C(Cl)(Cl)Cl)c1ccco1 (stereo not given)	none
CCN(c1ccccc1)S(=O)(=O)c1ccc(C(=O)N(CCCN(C)C)c2nc3c(C)cccc3s2)cc1	TAAR1 agonist 43 | TAAR1 ag conf inactive | Ga16 ag counter 16 | TAAR1 desensitize inactive | Ga16 nonsel ant 32
CCN(CC)c1ccc(C=C2SC(=S)NC2=O)cc1	TAAR1 agonist 120, TAAR1 antag 105 (no result: CHO parental Ca, OX1R antag-1, OX1R antag-2) | TAAR1 ag conf 97 | Ga16 ag counter 104 | TAAR1 desensitize 101 | Ga16 nonsel ant 98
OC(c1ccccc1)(c1ccccc1)C1CCN(CCCOc2ccc(-c3ccncc3)cc2)CC1	TAAR1 agonist 42, TAAR1 antag 53 (no result: CHO parental Ca, OX1R antag-1, OX1R antag-2) | TAAR1 ag conf 46 | Ga16 ag counter 27 | TAAR1 desensitize 54 | Ga16 nonsel ant 36
Cc1ccc(O)c(NC2=C(Cl)C(=O)N(Cc3ccccc3)C2=O)c1	none (no result: CHO parental Ca, OX1R antag-1, OX1R antag-2)
O=C(NCCc1ccccc1)c1ccc(CS(=O)(=O)Cc2ccccc2F)o1	TAAR1 agonist 55 | TAAR1 ag conf 83 | Ga16 ag counter inactive | TAAR1 desensitize 66 | Ga16 nonsel ant inactive
COc1ccc(Cc2nnc(SCC(=O)N3CCc4ccccc4C3)o2)cc1	TAAR1 agonist 55 | TAAR1 ag conf 75 | Ga16 ag counter inactive | TAAR1 desensitize inactive | Ga16 nonsel ant inactive
O=C(N/N=C\c1c(O)ccc2ccccc12)c1ccc(O)cc1	none
Cc1ccc(N2CN(CCC3=CCCCC3)CNC2=S)cc1	TAAR1 agonist 49 | TAAR1 ag conf 56 | Ga16 ag counter inactive | TAAR1 desensitize inactive | Ga16 nonsel ant inactive
COC(=O)c1cc2c(c3c4cc(C)ccc4n(S(=O)(=O)c4cccc(C)c4)c13)C(=O)N(Cc1ccccc1OC)C2	none (no result: CHO parental Ca, OX1R antag-1, OX1R antag-2)
COC1OC(COCc2ccccc2)C2OC(C)(C)OC2C1O (stereo not given)	none (no result: CHO parental Ca, OX1R antag-1, OX1R antag-2)
OC(c1ccccc1)(c1ccccc1)C1CCN(CCCOc2ccc(-c3cccnc3)cc2)CC1	TAAR1 agonist 53 (no result: CHO parental Ca, OX1R antag-1, OX1R antag-2) | TAAR1 ag conf inactive | Ga16 ag counter 21 | TAAR1 desensitize inactive | Ga16 nonsel ant 29
COc1ccc(C=NCC2COc3ccccc3O2)cc1OC (stereo not given)	TAAR1 agonist 67 | TAAR1 ag conf 77 | Ga16 ag counter inactive | TAAR1 desensitize 76 | Ga16 nonsel ant inactive
COc1cc(/C=c2\s/c(=C(/C#N)C(=O)N3CCCC3)n(-c3ccccc3)c2=O)ccc1O	TAAR1 agonist 75, TAAR1 antag 76 | TAAR1 ag conf inactive | Ga16 ag counter 34 | TAAR1 desensitize 64 | Ga16 nonsel ant 54
CC(CCc1ccccc1)NC(=O)c1ccccc1C(=O)O (stereo not given)	TAAR1 agonist 48 | TAAR1 ag conf 63 | Ga16 ag counter 20 | TAAR1 desensitize inactive | Ga16 nonsel ant inactive
C#CC1c2ccccc2CCN1CC=C (stereo not given)	none (no result: CHO parental Ca, OX1R antag-1, OX1R antag-2)
CCn1cc(C(=O)O)c(=O)c2cc(F)c(N/N=C/c3ccccc3)cc21	TAAR1 agonist 56, TAAR1 antag 70 | TAAR1 ag conf 82 | Ga16 ag counter inactive | TAAR1 desensitize 85 | Ga16 nonsel ant inactive
CC(C)[C@@H](C)/C=C/[C@@H](C)[C@H]1CC[C@@H]2[C@]1(C)CCC1[C@]23C=C[C@]2(C[C@@H](O)CC[C@]12C)N(C(=O)Cc1ccccc1)O3 (stereo not given in full)	none (no result: CHO parental Ca, OX1R antag-1, OX1R antag-2)
N#C/C(=C/c1ccc(N2CCCCC2)o1)C(=O)Nc1ccc2ccccc2c1	TAAR1 agonist 268, TAAR1 antag 107 (no result: CHO parental Ca, OX1R antag-1, OX1R antag-2) | TAAR1 ag conf 199 | Ga16 ag counter 223 | TAAR1 desensitize 93 | Ga16 nonsel ant 95
Cc1cccc(C(=O)OCC(=O)NCCCc2ccccc2)c1	none
C[C@@H]1CN([C@H](C)CO)C(=O)c2ccccc2-c2ccccc2CO[C@@H]1CN(C)C(=O)Nc1ccccc1	none (no result: CHO parental Ca, OX1R antag-1, OX1R antag-2)
Nc1[nH]c(C(=O)c2ccccc2)c(-c2ccccc2C(F)(F)F)c1C(=O)NCCc1cccs1	TAAR1 agonist 47.9 (no result: CHO parental Ca, OX1R antag-1, OX1R antag-2) | TAAR1 ag conf inactive | Ga16 ag counter inactive | TAAR1 desensitize inactive | Ga16 nonsel ant inactive
CCC(C)n1c(=N)c(C#N)cc2c(=O)n3ccccc3nc21 (stereo not given)	none
O=C(NN(c1ccccc1)c1ccccc1)c1ccc([N+](=O)[O-])o1	none
N=C1/C(=C\c2coc3ccccc3c2=O)C(=O)N=C2SC=CN12	TAAR1 agonist 148, TAAR1 antag 60, CHO parental Ca 30 | TAAR1 ag conf 110 | Ga16 ag counter 118 | TAAR1 desensitize 75 | Ga16 nonsel ant 75
O=C(NCc1ccccc1)[C@H]1CCCN1C(=O)[C@H]1CCCN1C(=O)c1cccc(F)c1	none (no result: CHO parental Ca, OX1R antag-1, OX1R antag-2)
O=C(Nc1nnc(-c2cccs2)o1)c1cccc(C(F)(F)F)c1	TAAR1 agonist 90 | TAAR1 ag conf 45 | Ga16 ag counter 51 | TAAR1 desensitize inactive | Ga16 nonsel ant 25
